# Shown are actives, neighbours in structure and some others; about 2.4% of the full set was active somewhere.
# beta cell repl – induces beta-cell replication in MIN6 cells | MIN6 cells proliferation, ATPlite luminescence, 48 h; cells starved in 0.2% serum; 100% = growth in 10% serum | AID 2380 | proliferation, % at 10 µM | 330,000 tested, 0.29% active;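 active means compounds whose signal lies at least 3.5 SD above the mean of all wells on their plate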;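 further: 0% = DMSO-treated cells in low-serum medium and 100% = 10% serum control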
# Myeloid diff MLP – compounds promoting myeloid differentiation; AID 624256; ER-HoxA9 myeloid progenitors, lysozyme-GFP differentiation, flow cytometry; 360,000 tested, 1% active; calls only at 10 µM;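 active means normalized GFP-positive differentiation at or above the plate's own cutoff, the solvent-only control mean plus 3 SD; inconclusive means no clear call, values can overlap the other calls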;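 further: cells exposed to compound for four days before flow analysis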
# SENP1 inh – SENP1 (human) catalytic domain inhibition | inhibition, % at 10 µM | 360,000 tested, 0.21% active | Q9P0U3 | AID 624204 | recombinant SENP1 catalytic domain, CyPet-SUMO1-YPet FRET cleavage;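 active means inhibition at least 30% at 10 µM, raw YFP signal under a set limit, fluorescence ratio 0.5 to 1.5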;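 further: 0% = enzyme with DMSO and 100% = no enzyme wells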
#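 system = hSENP1 catalytic domain, recombinant | reagent = SFCypet-SUMO1-SFYpet substrate at 25 nM | doses = one dose per compound, 10 µM, 0.5% DMSO | incubation = enzyme reaction for 50 min at room temperature, dark | measured by = FRET, CFP and YFP emission | controls = no-enzyme low, enzyme-DMSO high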
# CendR NRP1 mod – NRP-1/CendR interaction modulation; O14786; FAM-RPARPAR peptide binding to NRP-1, fluorescence polarization; inhibition, % at 25 µM; 360,000 tested, 0.85% active;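 active means inhibition or corrected inhibition above about 18%, plus a signal ratio from 0.5 to 1.5, limit read from the data, passing the limit was not always enough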
# Target sequence (O14786 whole entry, looked up): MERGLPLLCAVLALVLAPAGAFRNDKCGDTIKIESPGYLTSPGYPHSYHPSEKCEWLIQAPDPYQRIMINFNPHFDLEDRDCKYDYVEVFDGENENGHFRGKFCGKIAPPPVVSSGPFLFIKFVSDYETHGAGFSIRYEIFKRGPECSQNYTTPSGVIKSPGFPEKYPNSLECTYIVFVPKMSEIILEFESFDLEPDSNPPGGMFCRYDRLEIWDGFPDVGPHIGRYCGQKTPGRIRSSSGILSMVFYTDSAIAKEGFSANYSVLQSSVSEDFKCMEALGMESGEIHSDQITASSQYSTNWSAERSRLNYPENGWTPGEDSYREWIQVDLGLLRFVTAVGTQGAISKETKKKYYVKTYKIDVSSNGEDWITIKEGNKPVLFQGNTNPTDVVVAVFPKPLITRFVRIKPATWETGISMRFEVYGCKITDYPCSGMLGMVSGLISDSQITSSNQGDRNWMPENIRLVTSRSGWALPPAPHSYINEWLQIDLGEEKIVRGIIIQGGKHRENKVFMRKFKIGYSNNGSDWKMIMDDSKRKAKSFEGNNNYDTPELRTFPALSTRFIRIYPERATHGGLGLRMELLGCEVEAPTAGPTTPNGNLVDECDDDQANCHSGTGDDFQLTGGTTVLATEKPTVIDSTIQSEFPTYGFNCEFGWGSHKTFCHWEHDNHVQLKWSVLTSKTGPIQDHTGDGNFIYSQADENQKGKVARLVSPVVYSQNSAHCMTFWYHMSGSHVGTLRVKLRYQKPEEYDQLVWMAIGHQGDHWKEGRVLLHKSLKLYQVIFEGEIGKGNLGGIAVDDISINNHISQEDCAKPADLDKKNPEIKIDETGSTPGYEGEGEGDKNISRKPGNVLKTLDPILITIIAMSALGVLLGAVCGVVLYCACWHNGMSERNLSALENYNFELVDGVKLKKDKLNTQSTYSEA
# MT1-MMP act inh – inhibitors of human MT1-MMP activation. P50281. HT1080 RFP-PRO-GFP cells, GFP/RFP ratio fluorescence, overnight; percent of plate control window, DMSO zero. GFP/RFP ratio change, % at 20 µM. 360,000 tested, 0.061% active. AID 651647;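 active means GFP/RFP ratio change of at least 30% with cell ATP level not reduced by more than half and red fluorescence within 50% of control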
#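 Material: RFP-PRO-GFP reporter HT1080 cells. Dosing: single-point 20 µM compound, 1% DMSO. Controls: DMSO and RFP-L50D-GFP cell wells. Timing: cells overnight before dosing, compound overnight, 37 °C, 5% CO2. Measure: GFP/RFP fluorescence ratio.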
# DAGLB inh – blocks human DAGLB lipase activity; Q8NCG7; HEK293T DAGLB membrane lysate, EnzChek fluorogenic substrate; inhibition, % at 5.17 µM; 340,000 tested, 0.059% active; AID 504411; in the data active means inhibition above about 34%;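 further: 0% = enzyme with vehicle and 100% = wells lacking enzyme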
# Active calls of the source: *; i = inactive; ? = inconclusive; · = no result shown; + = active, no number.
SMILES,beta cell repl,Myeloid diff MLP,SENP1 inh,CendR NRP1 mod,MT1-MMP act inh,DAGLB inh
CCc1nc2c(OCc3cc(Cl)cc(Cl)c3)cccn2c1N(C=O)Cc1ccc(OC)cc1,·,i,-8,-3,-2,·
Nc1ccccc1Sc1ccc(C(=O)c2ccccc2C(=O)O)cc1[N+](=O)[O-],2,i,12,-4,-5,13
C#CCOCCOCCOCCNc1nc(N2CCN(C(=O)CCCCCCCCCCNC(=O)[C@H](CCCCN)n3cc(C[C@@H](C)CC)nn3)CC2)nc(N2CCN(C(=O)CCCCCCCCCCNC(=O)[C@H](CCCN=C(N)N)n3cc(C[C@@H](C)CC)nn3)CC2)n1,-8,i,-4,40*,5,1
CCN(CC)c1ccc(NC(=O)CSC(=O)c2ccccc2)cc1,-6,+,2,19,7,4
Cn1c(=O)c(/C=C/c2ccc(F)cc2)nc2ccccc21,·,i,-35,-14,-10,-5
COc1ccccc1NC(=S)N1CCN(Cc2ccc3c(c2)OCO3)CC1,-2,i,1,5,-10,-3
CC(Nc1nc(-c2ccc(F)cc2)cs1)c1nc2cc(Cl)c(Cl)cc2n1CCCO (stereo unspecified),-9,i,-1,3,7,2
COC(=O)[C@]12CCCCC=C1N(Cc1ccc(Cl)cc1Cl)C(=O)[C@H](CC(=O)NCC13CC4CC(CC(C4)C1)C3)C2,·,i,4,11,-31,·
CCOC(=O)/C=C1/SCC(=O)N1CC(=O)Nc1ccc2c(c1)CCC2,·,i,0,-18,-2,-1
O=c1oc(-c2ccccc2)nc2c1cnn2-c1ccccc1,0,i,1,-4,2,6
CN(C)CCNC(=O)c1ccc2c(=O)n(Cc3ccc(Cl)cc3)c(=S)[nH]c2c1,-7,+,-1,9,4,2
CC(C)(C)NC(=S)NNC(=O)c1ccccc1Cl,0,i,2,-1,3,0
Cc1cc(C)n2nc(SCCOc3ccc(F)cc3)nc2n1,-4,+,1,4,3,-2
CCOC(=O)C1=C(Cn2cnc3ccccc32)NC(=O)NC1c1cc(C)ccc1C (stereo unspecified),-3,·,3,4,-12,3
Cc1ccnc(NC(c2ccccc2)c2ccc3cccnc3c2O)c1 (stereo unspecified),·,i,1,33*,5,3
Nc1c2c(nc3ccc(Br)cc13)N(c1ccccc1)CC2,1,i,-20,-32,3,7
CCCCCc1cc(=O)oc2c(C(CCN3CCCCC3)c3ccc(OC)cc3)c(OC)cc(OC)c12 (stereo unspecified),-9,i,0,26*,-1,2
COc1ccccc1CNC(=O)Cc1ccc(C)cc1,0,i,-2,43*,3,1
Cc1ccc(NC(=O)Nc2cccs2)nc1,-4,i,1,25*,2,3
COC(=O)c1ccc2c(c1O)C(=O)c1ccccc1C2=O,-6,i,12,-9,-1,-6
CCNC(=S)SCCOc1ccc(C)cc1,-1,i,1,-1,2,-3
N#Cc1cc(C(=O)c2ccccc2O)cn(-c2nccs2)c1=O,·,i,-26,132,-81,-35
O=C1c2cccc3cccc(c23)C(=O)N1c1ccc(O)cc1,-1,i,1,9,-2,-1
COc1cc(C2C(C(=O)/C=C/c3ccccc3)=C(O)C(=O)N2c2ccccn2)ccc1O (stereo unspecified),1,i,-17,-178,-43,-1
NNC(=O)c1csc(-c2cccc(C(F)(F)F)c2)n1,0,+,2,2,-2,-2
SMILES,beta cell repl,Myeloid diff MLP,SENP1 inh,CendR NRP1 mod,MT1-MMP act inh,DAGLB inh
COc1cc(/C=C2\CC(C(C)(C)C)C/C(=C\c3cc(OC)c(OC)c(OC)c3)C2=O)cc(OC)c1OC (stereo unspecified),-5,·,37*,6,-9,-15
Cc1ccc(-c2cc([C@H]3[C@@H]4C=CCC[C@@]4(C)C(=O)N3Cc3ccccc3)ccc2F)cc1,-8,i,2,6,6,-13
COc1cc(NC(=S)N2CCN(C/C=C/c3ccccc3)CC2)cc(OC)c1,-4,+,1,-8,1,-2
O=C(NCC(=O)N1CCCC1)c1ccccc1F,-1,i,0,-10,0,-2
Fc1ccc(NC(=S)Nc2cccc3ccccc23)cc1,-5,i,-24,28*,5,-1
CCn1c(COc2c(C)cccc2C)nnc1SCC(=O)N1CCN(c2ccccc2)CC1,-3,i,3,37*,-2,7
CC(=O)Oc1cc2c(C(=O)NCc3ccncc3)c(C)oc2c2ccccc12,-4,+,2,-11,5,1
CCOC(=O)[C@]12CCCC=C1N(Cc1cccc3ccccc13)C(=O)[C@H](CC(=O)NCC1CCCCC1)C2,·,i,0,7,-8,·
Cc1occc1C(=O)Nc1cccc(Cl)c1Cl,5,i,0,29*,-3,-4
O=C1c2cccc3c(N4CCCCC4)ccc(c23)C(=O)N1c1ccc(O)cc1,-5,+,-26,133,-47,-18
Cc1ccc(C(=O)CSc2nc(-c3ccccc3)ccc2C#N)cc1,-6,+,-21,-4,-119,-4
O=C(COc1ccc(F)cc1Cl)N(Cc1nnc(-c2ccccc2Cl)o1)C1CC1,0,?,-2,10,3,-6
COc1cccc(-c2nnc(SCC(=O)Nc3ccc(OC)c(OC)c3)n2N)c1,-2,+,2,2,0,0
C[C@]12CCC(=O)CC1CCC1C2CC[C@@]2(C)C1CC[C@@]21CCO1 (stereo partly specified),-3,+,1,5,9,-9
Cc1cccc(NC(=O)CSc2nnc(-c3ccncc3)n2CC2CCCO2)c1 (stereo unspecified),3,i,2,0,1,-2
Oc1cccc(C(O)CNCc2ccc(-c3ccccc3)cc2)c1 (stereo unspecified),-5,i,1,28*,2,-4
Cc1ccc(C2C(C#N)=C(N)SC(N)=C2C#N)c(C)c1,-1,+,-28,121,-160,-37
O=C(c1cc2ccccc2o1)N1CCN(S(=O)(=O)c2c(F)cccc2F)CC1,-3,i,-3,33*,2,0
O=C(COCc1cc(-c2ccc3c(c2)OCO3)on1)N1CCN(c2cccc(C(F)(F)F)c2)CC1,-8,i,-3,19*,2,-2
OCCN(CCO)c1ccc2ccccc2c1,1,i,-1,4,4,3
CN1/C(=C\C(=S)NC(=O)c2ccccc2Cl)C(C)(C)c2ccccc21,-3,+,-26,-134,53,15

# Assay outcomes deposited in PubChem by several laboratories.
